Test results published in ChEMBL document CHEMBL1125296, “Structure-activity relationships associated with 3,4,5-triphenyl-1H-pyrazole-1-nonanoic acid, a nonprostanoid prostacyclin mimetic” (J Med Chem, 1992).

Columns and labels:
Homo sapiens = organism: Homo sapiens; assay: Inhibition of ADP-induced human platelet aggregation; type: functional, organism-based
Procedure, shortened: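 Human blood drawn into 1/10 volume 3.8% sodium citrate, spun 10 min at 140g for platelet-rich plasma; compound in DMSO added to PRP 3 min before ADP (5.86 μM); aggregation followed by Born aggregometry (Mustard modification) against vehicle controls; IC50 from dose-response curves.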

Prostacyclin receptor = Prostacyclin receptor (Homo sapiens, UniProt P43119); assay: IC50 value was evaluated by measuring the displacement of [3H]iloprost from Prostaglandin I2 receptor
Chain of Prostacyclin receptor (P43119 whole entry): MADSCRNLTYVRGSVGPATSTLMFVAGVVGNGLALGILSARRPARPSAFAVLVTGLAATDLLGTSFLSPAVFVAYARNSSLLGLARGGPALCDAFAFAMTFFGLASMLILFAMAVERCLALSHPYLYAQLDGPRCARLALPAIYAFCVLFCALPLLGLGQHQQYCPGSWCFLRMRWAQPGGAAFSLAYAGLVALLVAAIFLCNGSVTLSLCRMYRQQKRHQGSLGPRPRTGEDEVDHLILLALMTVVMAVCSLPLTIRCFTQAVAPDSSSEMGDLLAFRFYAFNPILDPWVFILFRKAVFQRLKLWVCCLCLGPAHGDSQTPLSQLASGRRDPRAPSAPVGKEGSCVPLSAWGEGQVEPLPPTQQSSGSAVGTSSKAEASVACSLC
Procedure, shortened: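 Platelet plasma membranes (200 μg) incubated with 5 nM [3H]iloprost in 10 mM MgCl2, 1 mM EGTA, 50 mM Tris/HCl pH 7.4 at 0-4 °C for 90-120 min; diluted with ice-cold Tris buffer, rapidly filtered on GF/C, washed four times, bound radioactivity counted by scintillation; IC50 for displacement.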

O=C(O)COCCCCCCn1nc(-c2ccccc2)c(-c2ccccc2)c1-c1ccccc1
IC50 (Homo sapiens): 0.44 µM

CCc1c(-c2ccccc2)nn(CCCCCCCCC(=O)O)c1-c1ccccc1
IC50 (Homo sapiens): > 79 µM

O=C(O)CCCCCCn1nc(-c2ccccc2)c(-c2ccccc2)c1-c1ccccc1
IC50 (Homo sapiens): 22.4 µM

O=C(O)C[S+]([O-])CCCCCCn1nc(-c2ccccc2)c(-c2ccccc2)c1-c1ccccc1 (stereo not given)
IC50 (Homo sapiens): 6.5 µM

O=C(O)CCCCCCCCn1nc(-c2ccccc2)c(Cc2ccccc2)c1-c1ccccc1
IC50 (Homo sapiens): > 68 µM

O=C(O)CCCCCCCCn1cc(-c2ccccc2)cn1
IC50 (Prostacyclin receptor): > 10 µM | IC50 (Homo sapiens): > 105 µM

O=C(O)CCCCCCCCn1ncc(-c2ccccc2)c1-c1ccccc1
IC50 (Prostacyclin receptor): 0.7 µM | IC50 (Homo sapiens): 5.8 µM

O=C(O)CCCCCn1nc(-c2ccccc2)c(-c2ccccc2)c1-c1ccccc1
IC50 (Homo sapiens): > 78 µM

O=C(O)CCCCCCCn1nc(-c2ccccc2)c(-c2ccccc2)c1-c1ccccc1
IC50 (Homo sapiens): 3.4 µM

COC(=O)CCCCCCCCn1nc(-c2ccccc2)c(-c2ccccc2)c1-c1ccccc1
IC50 (Homo sapiens): 4.3 µM

N#CCCCCCCCCn1nc(-c2ccccc2)c(-c2ccccc2)c1-c1ccccc1
IC50 (Homo sapiens): > 72 µM

O=C(O)CCCCCCCCn1nc(-c2ccccc2)cc1-c1ccccc1
IC50 (Prostacyclin receptor): > 10 µM | IC50 (Homo sapiens): > 66 µM

CNC(=O)CCCCCCCCn1nc(-c2ccccc2)c(-c2ccccc2)c1-c1ccccc1
IC50 (Homo sapiens): > 68 µM

O=C(O)CCCCCCCCn1nc(-c2ccccc2)c(-c2ccccc2)c1-c1ccccc1
IC50 (Prostacyclin receptor): 0.16 µM | IC50 (Homo sapiens): 0.4 µM

O=C(O)CCCCCCCCn1cc(-c2ccccc2)c(-c2ccccc2)n1
IC50 (Prostacyclin receptor): 0.35 µM | IC50 (Homo sapiens): 4.5 µM

O=C(O)CSCCCCCCn1nc(-c2ccccc2)c(-c2ccccc2)c1-c1ccccc1
IC50 (Homo sapiens): 0.87 µM

O=C(O)CS(=O)(=O)CCCCCCn1nc(-c2ccccc2)c(-c2ccccc2)c1-c1ccccc1
IC50 (Homo sapiens): 22 µM

O=C(O)CCCCCCCn1ncc(-c2ccccc2)c1-c1ccccc1
IC50 (Prostacyclin receptor): 0.16 µM | IC50 (Homo sapiens): 1.5 µM

NC(=O)CCCCCCCCn1nc(-c2ccccc2)c(-c2ccccc2)c1-c1ccccc1
IC50 (Homo sapiens): 33 µM

O=C(O)CCCCCCn1cc(-c2ccccc2)c(-c2ccccc2)n1
IC50 (Homo sapiens): > 92 µM

O=C(O)CCCCCCCn1cc(-c2ccccc2)c(-c2ccccc2)n1
IC50 (Homo sapiens): > 85 µM

CS(=O)(=O)NC(=O)CCCCCCCCn1nc(-c2ccccc2)c(-c2ccccc2)c1-c1ccccc1
IC50 (Homo sapiens): 5.9 µM

O=C(O)CCCCCCCCCn1cc(-c2ccccc2)c(-c2ccccc2)n1
IC50 (Homo sapiens): > 81 µM

c1ccc(-c2nn(CCCCCCCCc3nnn[nH]3)c(-c3ccccc3)c2-c2ccccc2)cc1
IC50 (Homo sapiens): 1.04 µM

O=C(O)CCCCCCCCCn1nc(-c2ccccc2)c(-c2ccccc2)c1-c1ccccc1
IC50 (Homo sapiens): 5.5 µM

O=C(O)CCCCCCCCCCn1nc(-c2ccccc2)c(-c2ccccc2)c1-c1ccccc1
IC50 (Homo sapiens): 18.6 µM

CC(C)(C)OC(=O)COCCCCCCn1nc(-c2ccccc2)c(-c2ccccc2)c1-c1ccccc1
IC50 (Homo sapiens): > 62 µM

O=C(O)CCCCCCCCCn1ncc(-c2ccccc2)c1-c1ccccc1
IC50 (Homo sapiens): > 82 µM

O=C(O)CCCCCCn1ncc(-c2ccccc2)c1-c1ccccc1
IC50 (Homo sapiens): > 92 µM
